For data set [1], the system named is J774. As to the kind of experiment: Cytotoxicity against mouse J774 cells assessed as reduction in cell viability after 24 hrs by WST-1 assay. It is filed as cell-based. Conditions: J774, 24 h. In a few lines: (§1)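 J774 murine macrophages in DMEM with 10% FBS, 37 °C, 5% CO2. Exposed 24 h to a 6-point compound series, in triplicate, up to 120 µM with DMSO 1% v/v. Viability read with WST-1 reagent relative to DMSO control and EC50 taken from nonlinear fit. The selectivity index is the macrophage EC50 divided by the trypanosome EC50.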

The test system of data set [2] is Trypanosoma brucei brucei. Description: Antitrypanosomal activity against bloodstream form Trypanosoma brucei brucei 427 […] assessed as cell viability after 48 hrs by propidium iodide staining based flow cytometric analysis. Conditions: Trypanosoma brucei, 427, 48 h. In kind it is functional, organism-based. In a few lines:
(§2)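 Viability of bloodstream T. b. brucei 427 redox-reporter line under lower-density conditions: 1.2×10^4 parasites/mL seeded, 48 h exposure, compound tested up to 60 µM. Nifurtimox included as positive control. Viability read by PI exclusion on flow cytometry.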
A general note: Flow cytometry measures light scatter and fluorescence of single cells or particles in a stream.

Data set [3] in a line: Selectivity ratio of EC50 for antitrypanosomal activity against bloodstream form Trypanosoma brucei brucei 427 assessed as cell viability after 24 hrs to antitrypanosomal activity against bloodstream form Trypanosoma brucei brucei 427 assessed as cell viability after 48 hrs. It is filed as functional.
The subject of data set [4] is Trypanosoma brucei brucei. As to the kind of experiment: Antitrypanosomal activity against bloodstream form Trypanosoma brucei brucei 427 […] assessed as cell viability at 5 uM after 24 hrs by propidium iodide staining based flow cytometric analysis relative to control. It is filed as functional. In a few lines: (§3)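 Bloodstream T. b. brucei 427 expressing hGrx1-roGFP2 (line 449_Grx-roGFP2), grown in HMI-9 with 10% FBS, 37 °C, 5% CO2. Biosensor induced with oxytetracycline (1 µg/mL final). Exponential-phase cells seeded at 5×10^5/mL and exposed 24 h to a single 5 µM screen, or to 0.0001–120 µM for EC50. DMSO ≤1% v/v. Viability read by PI exclusion on flow cytometry, expressed relative to DMSO control. EC50 from nonlinear fit; ≥3 replicates, S.D.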

The test system of data set [5] is J774. Description: Cytotoxicity against mouse J774 cells assessed as reduction in cell viability at 120 uM after 24 hrs by WST-1 assay. In kind it is cell-based. Conditions: j774, 24 h. In a few lines: as §1
Background: Tetrazolium assays rely on reduction of a dye to a coloured formazan, in cell work by metabolically active cells.

The test system of data set [6] is J774. Description: Cytotoxicity against mouse J774 cells assessed as reduction in cell viability >120 uM after 24 hrs by WST-1 assay. Particulars: j774, 24 h. It is filed as cell-based. In a few lines:
as §1

In data set [7] the test system is Trypanosoma brucei brucei. As to the kind of experiment: Antitrypanosomal activity against bloodstream form Trypanosoma brucei brucei 427 […] assessed as cell viability upto 60 uM after 48 hrs by propidium iodide staining based flow cytometric analysis. In kind it is functional, organism-based. Particulars: dose microM <=60, time 48.0 hrs. The method in brief: as §2

Data set [8] concerns Trypanosoma brucei brucei. As to the kind of experiment: Antitrypanosomal activity against bloodstream form Trypanosoma brucei brucei 427 […] assessed as cell viability after 24 hrs by propidium iodide staining based flow cytometric analysis. It is filed as functional, organism-based. Conditions: Trypanosoma brucei, 427, 24 h. The method in brief:
as §3

Data set [9] is described as follows: Selectivity index, ratio of EC50 for cytotoxicity against mouse J774 cells to EC50 for antitrypanosomal activity against bloodstream form Trypanosoma brucei brucei 427. It is filed as toxicity, cell-based. Particulars: read-out: Ratio EC50. The method in brief: as §1
The subject of data set [10] is Trypanosoma brucei brucei. As to the kind of experiment: Induction of membrane permeability in bloodstream form Trypanosoma brucei brucei 427 assessed as change in integrity at EC50 concentration after 4 hrs by propidium iodide staining based flow cytometric analysis.
In data set [11] the test system is Trypanosoma brucei brucei. As to the kind of experiment: Induction of oxidative stress in bloodstream form Trypanosoma brucei brucei 427 up to 5 times EC50 concentration after 4 hrs by propidium iodide staining based flow cytometric analysis. In kind it is functional.
Data set [12] relates to Trypanosoma brucei brucei. Description: Induction of cell cycle arrest in bloodstream form Trypanosoma brucei brucei 427 assessed as accumulation at 1K+1N cells at 12 nM after 24 hrs by DAPI. staining based epifluorescence microscopic analysis (reference value: 80%). In kind it is functional. The method in brief: (§4)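 Parasites at 5×10^5/mL treated 24 h with DMSO 1%, DAC 41 nM, or compound at 12 or 7 nM. Cells fixed in 4% paraformaldehyde for 18 min at room temperature and smeared on slides. Mounted in DAPI medium and scored by epifluorescence microscopy (60X/100X) for kinetoplast/nucleus configuration. At least 50 cells per sample.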

Data set [13] concerns Trypanosoma brucei brucei. As to the kind of experiment: Induction of cell cycle arrest in bloodstream form Trypanosoma brucei brucei 427 assessed as accumulation at single kinetoplast and septum like or partitioned nucleus cells at 12 nM after 24 hrs by DAPI. staining based epifluorescence microscopic analysis relative to control. In kind it is functional. The method in brief: as §4

Data set [14] relates to DNA. Description: Competitive binding affinity to Escherichia coli XL-1 pUC18 plasmid DNA at 20 uM after 30 mins by DAPI staining based spectrofluorimetric method relative to control. It is filed as nucleic-acid assay. In a few lines: (§5)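 pUC18 or pUC18 carrying a T. brucei minicircle, 5 nM in PBS pH 7.4, incubated 30 or 120 min with 20 µM compound or DMSO 1% v/v. DAPI then added to 500 nM final and emission recorded by spectrofluorimetry (ex 358 nm, em 368–600 nm). Fluorescence normalized to the DNA+DMSO+DAPI control set at 100%. Mean ± S.D., n=3.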

Data set [15] concerns DNA. As to the kind of experiment: Competitive binding affinity to Escherichia coli XL-1 pUC18 K-DNA at 20 uM after 30 mins by DAPI staining based spectrofluorimetric method relative to control. In kind it is nucleic-acid assay. In a few lines: as §5
In data set [16] the test system is DNA. As to the kind of experiment: Competitive binding affinity to Escherichia coli XL-1 pUC18 plasmid DNA at 20 uM after 120 mins by DAPI staining based spectrofluorimetric method relative to control. In kind it is nucleic-acid assay. In a few lines: as §5
In data set [17] the test system is DNA. As to the kind of experiment: Competitive binding affinity to Escherichia coli XL-1 pUC18 K-DNA at 20 uM after 120 mins by DAPI staining based spectrofluorimetric method relative to control. It is filed as nucleic-acid assay. The method in brief:
as §5

Data set [18] concerns Trypanosoma brucei brucei. As to the kind of experiment: Induction of cell cycle arrest in bloodstream form Trypanosoma brucei brucei 427 assessed as accumulation at G2/M phase at 41 nM after 24 hrs by propidium iodide staining based flow cytometric analysis (reference value: 20%). In kind it is functional.
For data set [19], the system named is Trypanosoma brucei brucei. As to the kind of experiment: Induction of cell cycle arrest in bloodstream form Trypanosoma brucei brucei 427 assessed as accumulation at G0/G1 phase at 41 nM after 24 hrs by propidium iodide staining based flow cytometric analysis (reference value: 49%). In kind it is functional.
The subject of data set [20] is Trypanosoma brucei brucei. Description: Induction of cell cycle arrest in bloodstream form Trypanosoma brucei brucei 427 assessed as accumulation at 1K+1N cells at 41 nM after 24 hrs by DAPI. staining based epifluorescence microscopic analysis (reference value: 80%). It is filed as functional. In a few lines: as §4
Data set [21] deals with Trypanosoma brucei brucei. As to the kind of experiment: Induction of cell cycle arrest in bloodstream form Trypanosoma brucei brucei 427 assessed as accumulation at 0K+1N cells at 41 nM after 24 hrs by DAPI. staining based epifluorescence microscopic analysis relative to control. It is filed as functional. In a few lines:
as §4

Data set [22] has as its system DNA. As to the kind of experiment: Competitive binding affinity to Escherichia coli XL-1 pUC18 plasmid DNA at 20 uM after 30 to 120 mins by DAPI staining based spectrofluorimetric method relative to control. It is filed as nucleic-acid assay. Particulars: time 30-120 min. In a few lines: as §5
The subject of data set [23] is DNA. Description: Competitive binding affinity to Escherichia coli XL-1 pUC18 K-DNA at 20 uM after 30 to 120 mins by DAPI staining based spectrofluorimetric method relative to control. In kind it is nucleic-acid assay. Particulars: time 30-120 min. In a few lines:
as §5

Data set [24] concerns Trypanosoma brucei brucei. Description: Antitrypanosomal activity against Trypanosoma brucei brucei AnTaT 1.1 infected in Balb/cJ mouse assessed as reduction in parasitemia at 40 mg/kg, ip for single dose and measured after 7 to 17 days. In kind it is functional, organism-based. Conditions: time 7-17 day. The method in brief:
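Female BalB/cJ mice, 6-8 weeks, ~20 g, infected ip with 10^4 bloodstream T. b. brucei AnTaT 1.1. From day 4 post-infection, groups of 6 dosed ip in 300 µL PBS: daily for 7 days at 2.09 or 8.36 mg/Kg, or one 40 mg/Kg dose; vehicle DMSO 3.3 mg/Kg/day for 7 days. Parasitemia from submandibular blood counted by light microscopy in a Neubauer chamber. Detection limit ≥2.5×10^4 parasites/mL. Kruskal-Wallis test versus vehicle.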

For data set [25], the system named is Trypanosoma brucei brucei. As to the kind of experiment: Induction of oxidative stress in bloodstream form Trypanosoma brucei brucei 427 at 250 uM after 20 min by propidium iodide staining based flow cytometric analysis.

Active and inactive are the calls of the source. The rule behind the calls is not given here. Where only a bound is given, the exact number is not on record here.

`CCOC(=O)c1csc(NC(=O)c2csc(NC(=O)c3csc(NC(=O)OC(C)(C)C)n3)n2)n1`: the figures for the EC50 (in the data set with J774 [1]; in [2]) were 5000 nM and 57 nM, respectively. Further, in data set [3], the Ratio EC50 is 5.
As for `COC(=O)c1nc(NC(=O)c2cc([N+](=O)[O-])cn2C)sc1C(C)C`, the Activity in data set [4] is recorded as 105.6%.
As to `CC(=O)Nc1nc(C(=O)Nc2cc(C(=O)Nc3nc(C(=O)O)c(C(C)C)s3)n(C)c2)c(C(C)C)s1`, the Activity in [4] is on record as 113.1%; in the data set on J774 [5] it was “Non-Toxic”; with J774 [6] it was “Nd(Insoluble)”. Besides, in data set [7], the result was inactive.
In the case of `CCOC(=O)c1csc(NC(=O)c2cc([N+](=O)[O-])cn2C)n1`, the Activity in [4] is 120.5%.
On to `COC(=O)c1nc(NC(=O)c2cc(NC(=O)c3nc(NC(=O)OC(C)(C)C)sc3C(C)C)cn2C)sc1C(C)C`, for which the Activity in data set [4] was determined as 15.5%; in data set [12], 48%; in data set [13], 38%; with DNA [14] it was 15%; in the data set on DNA [15], 15%; with DNA [17], 30%. In addition, the results for the EC50 (in [8]; with J774 [1]) were 11.8 nM and 39500 nM, respectively. For the same molecule, the selectivity ratio in data set [9] was greater than 10200. Further, the outcome (in data set [10]; in [11]; in the data set on DNA [16]) was inactive.
On to `CC1CS(=O)(=O)CCN1/N=C/c1ccc([N+](=O)[O-])o1` (stereo not drawn) [NIFURTIMOX], for which the EC50 in [8] stood at 10000 nM; in [2], 750 nM. Moreover, the selectivity ratio in [9] was 10. Further, in data set [3], the Ratio EC50 came to 20.
As to `COC(=O)c1nc(NC(=O)c2cc(NC(=O)c3nc(NC(C)=O)sc3C(C)C)cn2C)sc1C(C)C`, the Activity in data set [4] was 5.4%; in the data set with J774 [5], “Non-Toxic”; in the data set on J774 [6], “Nd(Insoluble)”. Moreover, the concentration for a half-maximal effect (EC50) in data set [8] amounted to 827 nM. Moreover, the selectivity ratio in data set [9] was greater than 145.
Regarding `CC(C)c1sc(NC(=O)c2cc(NC(=O)c3nc(NC(=O)OC(C)(C)C)sc3C(C)C)cn2C)nc1C(=O)O`, the values for the Activity (in data set [4]; with J774 [5]; in the data set with J774 [6]) were 48.5%, “Non-Toxic” and “Nd(Insoluble)”, respectively.
On to `CC(=O)NCC(=O)O.CC(=O)NCC(=O)O.N=C(N)c1ccc(/N=N/Nc2ccc(C(=N)N)cc2)cc1` [DIMINAZENE DIACETURATE], for which the EC50 in data set [8] amounted to 41 nM. Moreover, the Activity worked out at 93% in [18]; 7% in data set [19]; 44% in data set [20]; 39% in data set [21]; 22% in the data set with DNA [22]; 22% in the data set on DNA [23]. The outcome in data set [24] was Active.
Take `Cn1cc(NC(=O)c2csc(NC(=O)OC(C)(C)C)n2)cc1C(=O)Nc1nc(C(=O)O)cs1`: the Activity was 23.6% in data set [4], “Non-Toxic” in the data set on J774 [5] and “Nd(Insoluble)” with J774 [6]. Also, in data set [8], the EC50 amounted to 3320 nM. Moreover, the selectivity ratio in data set [9] is greater than 35.
On to `CC1=CC(=O)c2ccccc2C1=O`, for which the result in data set [25] was Active.
For `Cc1ccc(C(=O)Nc2ccc(S(=O)(=O)O)c3cc(S(=O)(=O)O)cc(S(=O)(=O)O)c23)cc1NC(=O)c1cccc(NC(=O)Nc2cccc(C(=O)Nc3cc(C(=O)Nc4ccc(S(=O)(=O)O)c5cc(S(=O)(=O)O)cc(S(=O)(=O)O)c45)ccc3C)c2)c1` [SURAMIN], the EC50 in data set [8] stood at 78 nM.

Broadly, the EC50 is the midpoint of the concentration-response curve.

Source of the values: ChEMBL document CHEMBL4680177, “Novel distamycin analogues that block the cell cycle of African trypanosomes with high selectivity and potency” (Eur J Med Chem, 2020).
